The source of these data is ChEMBL document CHEMBL4765238, “Structure-Based Discovery and Optimization of Benzo[ d]isoxazole Derivatives as Potent and Selective BET Inhibitors for Potential Treatment of Castration-Resistant Prostate Cancer (CRPC)” (J Med Chem, 2018).

For assay [1], the target named is T1, Bromodomain-containing protein 4 (Homo sapiens, UniProt O60885). The assay is described as follows: Binding affinity to human recombinant His6-tagged BRD4 bromodomain 1 (N44 to E168 residues) expressed in Escherichia coli BL21 (DE3) cells assessed as change in melting temperature at 200 uM incubated for 30 mins by SYPRO orange dye based thermal shift assay. An outline of the steps:
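Thermal shift assay measuring change in melting temperature of each isolated bromodomain module in the presence of compound versus without.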

Assay [2] concerns the target T1, Bromodomain-containing protein 4. The assay is described as follows: Inhibition of HYSGRGK(Ac)GGK(Ac)GLGK(Ac)GGAK(Ac)RHRK(Biotin)-OH binding to recombinant human His6-tagged BRD4 bromodomain 1 (N44 to E168 residues) expressed in Escherichia coli BL21 (DE3) cells measured after 2 hrs by Alphascreen assay.
In the next assay the test system is LNCaP C4-2B. In words: Antiproliferative activity against AR-positive human C4-2B cells assessed as reduction in cell viability incubated for 96 hrs by cell-titer glo assay. The assay is classed as functional, cell-based. An outline of the steps: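 Prostate cancer cells treated across a concentration range; viability read by CellTiter-Glo luminescence; experiments in triplicate; IC50 derived from the dose–response curves.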

A further assay relates to VCaP. In words: cells. To be noted: Homo sapiens, 144 h, read-out: INH.
Assay [3] addresses T1, Bromodomain-containing protein 4. In words: Inhibition of BRD4 bromodomain 1 (unknown origin) by fluorescence polarization assay. On the technique in general: Fluorescence polarisation rises when a labelled molecule tumbles more slowly, as on binding a larger partner.

In the case of `Cc1cc2onc(C)c2cc1NS(=O)(=O)c1ccccc1`, the ΔTm (commonly the shift of the melting midpoint relative to a reference) in assay [1] amounted to 2 °C. The IC50 (in general, the concentration that inhibits the measured activity by half) in assay [2] is 4960 nM.

Consider `CCCS(=O)(=O)Nc1cc2c(C)noc2cc1C`, for which the ΔTm in assay [1] was determined as 4.5 °C. In assay [2], the IC50 came to 2470 nM.

With `CCOc1cc2onc(C)c2cc1NS(=O)(=O)c1cc(Br)ccc1OC`, the ΔTm in assay [1] was 9.2 °C. For the same molecule, the IC50 in assay [2] was found to be 150 nM.

`Cc1cc2onc(C)c2cc1NS(=O)(=O)c1ccc(F)cc1`: the ΔTm in assay [1] turned out to be 2 °C. In assay [2], the IC50 came to 9820 nM.

As to `Cc1noc2c(Br)cc(-c3nc4ccc(N5CCOC[C@@H]5C)cc4n3CC3CCCCC3)cc12`, the ΔTm in assay [1] turned out to be 7.2 °C. In addition, the IC50 in assay [2] was found to be 320 nM.

Turning to `CCCOc1cc2onc(C)c2cc1NS(=O)(=O)c1cc(Br)ccc1OC`, the ΔTm in assay [1] came to 6 °C. Also, the IC50 in assay [2] amounted to 420 nM.

On to `Cc1cc2onc(C)c2cc1NS(=O)(=O)c1ccccc1C(=O)O`, for which the ΔTm in assay [1] came out at 3.8 °C. The IC50 in assay [2] is 5810 nM.

As for `COc1ccc(S(=O)(=O)Nc2cc3c(C)noc3cc2C)cc1`, the ΔTm in assay [1] was 1.5 °C. The IC50 in assay [2] is over 20000 nM.

Consider `CCCCS(=O)(=O)Nc1cc2c(C)noc2cc1C`, for which the ΔTm in assay [1] is 5 °C. In assay [2], the IC50 was determined as 2550 nM.

For `CCCCn1c(-c2ccc3onc(C)c3c2)nc2ccc(N3CCOCC3)cc21`, in assay [1], the ΔTm is 5.9 °C. Also, the IC50 in assay [2] amounted to 1160 nM.

For `Cc1noc2ccc(-c3nc4ccc(N5CCOCC5)cc4n3CC3CCCCC3)cc12`, the ΔTm in assay [1] was 5.4 °C. In assay [2], the IC50 was 180 nM.

For `Cc1cc2onc(C)c2cc1NS(=O)(=O)c1ccccc1Cl`, the ΔTm in assay [1] worked out at 5.2 °C. In assay [2], the IC50 worked out at 1590 nM.

As for `Cc1cc2onc(C)c2cc1NS(=O)(=O)C1CCCCC1`, the ΔTm in assay [1] worked out at 4.5 °C. Further, the IC50 in assay [2] is 2240 nM.

On to `Cc1cc2onc(C)c2cc1NS(=O)(=O)c1c(Cl)cccc1Cl`, for which the ΔTm in assay [1] amounted to 1.1 °C. In addition, the IC50 in assay [2] is over 20000 nM.

Turning to `COc1ccc(Br)cc1S(=O)(=O)Nc1cc2c(C)noc2cc1OCC(=O)NCCNC(C)=O`, the ΔTm in assay [1] amounted to 5.4 °C. Also, the IC50 in assay [2] amounted to 750 nM.

In the case of `CCCn1c(-c2ccc3onc(C)c3c2)nc2ccc(N3CCOCC3)cc21`, in assay [1], the ΔTm was found to be 6.5 °C. The IC50 in assay [2] was found to be 1370 nM.

As for `COCCn1c(-c2ccc3onc(C)c3c2)nc2ccc(N3CCOCC3)cc21`, the ΔTm in assay [1] was 5 °C. Besides, the IC50 in assay [2] turned out to be 4420 nM.

For the molecule `COc1ccc(Br)cc1S(=O)(=O)Nc1cc2c(C)noc2cc1OCC(=O)NCCN1CCOCC1`, the ΔTm in assay [1] stood at 4.8 °C. Besides, the IC50 in assay [2] was found to be 2270 nM.

With `CCC(C)n1c(-c2ccc3onc(C)c3c2)nc2ccc(N3CCOCC3)cc21` (stereo not drawn), in assay [1], the ΔTm stood at 4.8 °C. The IC50 in assay [2] came out at 3620 nM.

For the molecule `COC(=O)c1ccccc1S(=O)(=O)Nc1cc2c(C)noc2cc1C`, the ΔTm in assay [1] stood at 3 °C. Further, in assay [2], the IC50 amounted to 6930 nM.

In the case of `COc1cc2onc(C)c2cc1NS(=O)(=O)c1cc(Cl)ccc1OC`, the ΔTm in assay [1] was determined as 8.7 °C. For the same molecule, the IC50 in assay [2] came out at 160 nM.

As for `COc1ccc(Br)cc1S(=O)(=O)Nc1cc2c(C)noc2cc1O`, in assay [1], the shift in melting temperature (ΔTm) came out at 9.2 °C. Also, the IC50 in assay [2] came out at 230 nM.

In the case of `Cc1cc2onc(C)c2cc1NS(=O)(=O)c1cccc(Cl)c1Cl`, the ΔTm in assay [1] was 4 °C. Also, in assay [2], the IC50 was 3550 nM.

On to `Cc1noc2ccc(-c3nc4ccc(N5CCOCC5)cc4n3CC3CC3)cc12`, for which the ΔTm in assay [1] turned out to be 6.5 °C. In assay [2], the IC50 worked out at 1410 nM.

Turning to `COc1cc2onc(C)c2cc1NS(=O)(=O)c1ccccc1Cl`, the ΔTm in assay [1] came to 7.8 °C. The IC50 in assay [2] turned out to be 220 nM.

With `Cc1cc2onc(C)c2cc1NS(=O)(=O)c1cc(Cl)ccc1Cl`, the ΔTm in assay [1] was 5 °C. For the same molecule, in assay [2], the IC50 amounted to 2350 nM.

Consider `COCCn1c(-c2cc(Br)c3onc(C)c3c2)nc2ccc(N3CCOCC3)cc21`, for which the ΔTm in assay [1] came to 4.5 °C. In addition, the IC50 in assay [2] is over 20000 nM.

As to `COc1ccc(Br)cc1S(=O)(=O)Nc1cc2c(C)noc2cc1C`, the ΔTm in assay [1] worked out at 7.5 °C. Also, the IC50 in assay [2] worked out at 620 nM.

For the molecule `COc1cc2onc(C)c2cc1NS(=O)(=O)c1cc(C)ccc1OC`, the ΔTm in assay [1] turned out to be 7.8 °C. Moreover, in assay [2], the IC50 came out at 470 nM.

In the case of `COc1ccc(C)cc1S(=O)(=O)Nc1cc2c(C)noc2cc1C`, in assay [1], the ΔTm stood at 4.6 °C. For the same molecule, the IC50 in assay [2] was found to be 2130 nM.

In the case of `COc1ccccc1S(=O)(=O)Nc1cc2c(C)noc2cc1C`, the ΔTm in assay [1] was found to be 6.6 °C. In addition, in assay [2], the IC50 was 830 nM.

Consider `Cc1cc2onc(C)c2cc1NS(=O)(=O)c1ccccc1Br`, for which, in assay [1], the ΔTm turned out to be 4.4 °C. For the same molecule, in assay [2], the IC50 was found to be 1840 nM.

For the molecule `CCCn1c(-c2cc(Br)c3onc(C)c3c2)nc2ccc(N3CCOCC3)cc21`, in assay [1], the ΔTm stood at 6.2 °C. The IC50 in assay [2] came to 1800 nM.

Take `COc1ccc(Cl)cc1S(=O)(=O)Nc1cc2c(C)noc2cc1C`: in assay [1], the ΔTm was found to be 6.5 °C. Besides, the IC50 in assay [2] was 1050 nM.

As for `CCS(=O)(=O)Nc1cc2c(C)noc2cc1C`, in assay [1], the ΔTm was determined as 3 °C. For the same molecule, the IC50 in assay [2] turned out to be 5300 nM.

`CNC(=O)c1ccc(N2C(=S)N(c3ccc(C#N)c(C(F)(F)F)c3)C(=O)C2(C)C)cc1F` [ENZALUTAMIDE]: the IC50 in the assay with LNCaP C4-2B stood at 18000 nM. Besides, in the assay with VCaP, the inhibition at 33 µM worked out at 50%.

`COc1ccc(Br)cc1S(=O)(=O)Nc1cc2c(C)noc2cc1OCC(=O)O`: the ΔTm in assay [1] was determined as 6.2 °C. For the same molecule, the IC50 in assay [2] was determined as 580 nM.

With `COc1ccc(OC)c(S(=O)(=O)Nc2cc3c(C)noc3cc2C)c1`, the ΔTm in assay [1] was determined as 2 °C. In addition, in assay [2], the IC50 was found to be 10700 nM.

As to `CCCCn1c(-c2cc(Br)c3onc(C)c3c2)nc2ccc(N3CCOCC3)cc21`, the ΔTm in assay [1] was 7.2 °C. For the same molecule, in assay [2], the IC50 stood at 520 nM.

In the case of `Cc1cc2onc(C)c2cc1NS(=O)(=O)c1ccc(Cl)cc1`, in assay [1], the ΔTm was determined as 1 °C. For the same molecule, the IC50 in assay [2] was over 20000 nM.

In the case of `Cc1cc2onc(C)c2cc1NS(=O)(=O)C1CCCC1`, the ΔTm in assay [1] amounted to 5 °C. In assay [2], the IC50 worked out at 3050 nM.

For `COc1cc2onc(C)c2cc1NS(=O)(=O)c1cc(Cl)ccc1Cl`, the ΔTm in assay [1] was determined as 7.3 °C. The IC50 in assay [2] was found to be 440 nM.

Turning to `CCOC(=O)C[C@@H]1N=C(c2ccc(Cl)cc2)c2cc(OC)ccc2-n2c(C)nnc21`, the IC50 in assay [3] was determined as 631 nM.

Consider `Cc1cc2onc(C)c2cc1NS(=O)(=O)c1ccc([N+](=O)[O-])cc1`, for which, in assay [1], the ΔTm was 0.5 °C. Further, the IC50 in assay [2] is over 20000 nM.

Regarding `Cc1noc2ccc(-c3nc4ccc(N5CCOCC5)cc4n3Cc3ccccc3)cc12`, the ΔTm in assay [1] turned out to be 6 °C. In addition, in assay [2], the IC50 is 1670 nM.

For the molecule `CCNC(=O)COc1cc2onc(C)c2cc1NS(=O)(=O)c1cc(Br)ccc1OC`, in assay [1], the ΔTm was 5.1 °C. In addition, the IC50 in assay [2] worked out at 1600 nM.

For `Cc1noc2c(Br)cc(-c3nc4ccc(N5CCOCC5)cc4n3CC3CC3)cc12`, in assay [1], the ΔTm is 6 °C. Moreover, the IC50 in assay [2] is 2360 nM.
